According to ChEMBL document CHEMBL1144528, “Synthesis of 8-thiabicyclo[3.2.1]octanes and their binding affinity for the dopamine and serotonin transporters” (Bioorg Med Chem, 2007):

Assays:
[1] = target: Transporter (Macaca mulatta, UniProt Q7JHP9); experiment: Displacement of [3H]WIN-35428 from DAT in rhesus monkey caudate-putamen; assay type: tissue-based
Procedure, shortened: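 Rhesus or cynomolgus caudate-putamen membranes (4 mg original wet weight/mL) in 50 mM Tris·HCl pH 7.4, 100 mM NaCl. Incubated 2 h at 0-4 °C with 0.3 nM [3H]WIN35,428 and a range of drug concentrations. Filtered on 0.1% BSA-soaked glass fibre filters and scintillation counted. Nonspecific binding defined with 30 μM (-)-cocaine. IC50 is the mean of ≥2 experiments in different brains, each in triplicate.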

[2] = species: Macaca mulatta; experiment: Selectivity for rhesus monkey DAT over rhesus monkey SERT
Procedure, shortened: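 Ratio of SERT IC50 ([3H]citalopram binding) to DAT IC50 ([3H]WIN35,428 binding), both measured in monkey caudate-putamen membranes.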

[3] = target: Sodium-dependent serotonin transporter (Macaca mulatta, UniProt Q9MYX0); experiment: Displacement of [3H]citalopram from SERT in rhesus monkey caudate-putamen; assay type: tissue-based
Procedure, shortened: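 Caudate-putamen membranes from rhesus or cynomolgus monkey (4 mg original wet weight/mL) in 50 mM Tris·HCl pH 7.4 with 100 mM NaCl. Incubated with 1 nM [3H]citalopram and a range of test drug concentrations for 2 h at 0-4 °C. Filtered over glass fibre filters pre-soaked in 0.1% polyethyleneimine, then scintillation counted. IC50 is the mean of ≥2 independent experiments in different brains, each in triplicate.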

Transporter, sequence (Q7JHP9 whole entry): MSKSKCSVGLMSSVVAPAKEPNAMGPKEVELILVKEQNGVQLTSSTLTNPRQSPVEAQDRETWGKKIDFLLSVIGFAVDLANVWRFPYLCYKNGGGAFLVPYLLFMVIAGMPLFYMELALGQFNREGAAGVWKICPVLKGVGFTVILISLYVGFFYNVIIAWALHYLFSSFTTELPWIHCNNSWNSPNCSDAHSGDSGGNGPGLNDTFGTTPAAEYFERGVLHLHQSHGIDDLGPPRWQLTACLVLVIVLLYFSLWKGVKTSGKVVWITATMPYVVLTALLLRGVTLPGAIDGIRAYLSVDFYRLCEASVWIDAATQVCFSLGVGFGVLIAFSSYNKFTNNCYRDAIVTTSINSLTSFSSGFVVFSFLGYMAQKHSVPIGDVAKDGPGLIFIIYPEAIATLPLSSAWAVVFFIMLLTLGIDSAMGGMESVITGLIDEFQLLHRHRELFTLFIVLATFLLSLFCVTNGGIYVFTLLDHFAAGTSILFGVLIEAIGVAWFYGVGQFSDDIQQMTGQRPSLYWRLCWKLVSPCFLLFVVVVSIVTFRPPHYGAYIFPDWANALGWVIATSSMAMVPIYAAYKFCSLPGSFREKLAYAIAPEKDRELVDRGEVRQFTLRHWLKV
Sodium-dependent serotonin transporter, sequence (Q9MYX0 whole entry): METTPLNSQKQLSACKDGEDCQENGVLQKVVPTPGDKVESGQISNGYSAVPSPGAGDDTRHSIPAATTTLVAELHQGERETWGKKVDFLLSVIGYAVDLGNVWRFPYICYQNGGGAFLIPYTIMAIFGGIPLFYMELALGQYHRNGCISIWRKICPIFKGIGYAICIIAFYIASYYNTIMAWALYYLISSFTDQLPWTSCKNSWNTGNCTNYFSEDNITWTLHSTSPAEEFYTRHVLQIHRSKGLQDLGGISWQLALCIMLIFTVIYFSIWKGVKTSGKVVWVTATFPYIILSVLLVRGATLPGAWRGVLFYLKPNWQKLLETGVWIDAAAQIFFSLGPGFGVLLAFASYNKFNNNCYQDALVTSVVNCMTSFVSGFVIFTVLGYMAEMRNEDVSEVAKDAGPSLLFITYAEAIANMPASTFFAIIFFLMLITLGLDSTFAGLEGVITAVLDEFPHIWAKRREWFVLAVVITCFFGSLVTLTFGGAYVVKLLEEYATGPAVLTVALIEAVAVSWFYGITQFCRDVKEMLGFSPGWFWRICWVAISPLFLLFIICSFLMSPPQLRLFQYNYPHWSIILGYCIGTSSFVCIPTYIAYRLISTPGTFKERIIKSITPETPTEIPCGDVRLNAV

COC(=O)[C@@H]1[C@@H]2[C@H](O)CC(C[C@@H]1c1ccc(Cl)c(Cl)c1)N2C
IC50 [1]: 2690 nM
Ratio IC50 [2]: 0.05
IC50 [3]: 139 nM

COC(=O)[C@@H]1C2CCC(C[C@H]1c1ccc(Br)cc1)S2 (some centres not stated)
IC50 [1]: 6 nM
Ratio IC50 [2]: 57
IC50 [3]: 342 nM

COC(=O)[C@@H]1C2CCC(C[C@@H]1c1ccc(Cl)c(F)c1)S2 (some centres not stated)
IC50 [1]: 6 nM
Ratio IC50 [2]: 3
IC50 [3]: 17 nM

COC(=O)[C@@H]1C2CCC(C[C@H]1c1ccccc1)S2 (some centres not stated)
IC50 [1]: 140 nM
Ratio IC50 [2]: > 57
IC50 [3]: > 8000 nM

COC(=O)[C@@H]1C2CCC(C[C@H]1c1ccc(Br)cc1)[S+]2[O-] (some centres not stated)
IC50 [1]: 14 nM
Ratio IC50 [2]: > 1710
IC50 [3]: > 24000 nM

COC(=O)[C@@H]1C2CCC(C[C@@H]1c1ccc(Cl)cc1)S2 (some centres not stated)
IC50 [1]: 9.6 nM
Ratio IC50 [2]: 3.4
IC50 [3]: 33 nM

COC(=O)[C@@H]1[C@H]2CCC(C[C@H]1c1ccc(Cl)c(Cl)c1)O2
IC50 [1]: 2.3 nM
Ratio IC50 [2]: 13
IC50 [3]: 31 nM

COC(=O)[C@@H]1C2CCC(C[C@H]1c1ccc(I)cc1)S2 (some centres not stated)
IC50 [1]: 9 nM
Ratio IC50 [2]: 8
IC50 [3]: 70 nM

COC(=O)C1=C(c2ccc3ccccc3c2)CC2CCC1S2 (configuration not stated)
IC50 [1]: 8 nM
Ratio IC50 [2]: > 163
IC50 [3]: > 1000 nM

COC(=O)[C@@H]1[C@@H]2[C@H](O)CC(C[C@H]1c1ccc(Cl)c(Cl)c1)N2C
IC50 [1]: 482 nM
Ratio IC50 [2]: 11
IC50 [3]: 5300 nM

COC(=O)C1=C(c2ccccc2)CC2CCC1S2 (configuration not stated)
IC50 [1]: 910 nM
Ratio IC50 [2]: > 11
IC50 [3]: > 10000 nM

COC(=O)C1=C(c2ccc(F)cc2)CC2CCC1S2 (configuration not stated)
IC50 [1]: 220 nM
Ratio IC50 [2]: > 127
IC50 [3]: > 30000 nM

COC(=O)[C@@H]1[C@H]2CCC(C[C@H]1c1ccc(Cl)c(Cl)c1)S2
IC50 [1]: 4.9 nM
Ratio IC50 [2]: 8
IC50 [3]: 39 nM

COC(=O)C1=C(c2ccccc2)CC2CCC1[S+]2[O-] (configuration not stated)
IC50 [1]: 6000 nM
Ratio IC50 [2]: > 1.6
IC50 [3]: > 10000 nM

COC(=O)[C@@H]1[C@@H]2CCC(C[C@H]1c1ccc(Cl)c(Cl)c1)S2
IC50 [1]: 10 nM
Ratio IC50 [2]: 14
IC50 [3]: 139 nM

COC(=O)[C@@H]1C2CCC(C[C@H]1c1ccc(Cl)c(Cl)c1)O2 (some centres not stated)
IC50 [1]: 3.1 nM
Ratio IC50 [2]: 21
IC50 [3]: 64.5 nM

COC(=O)C1=C(c2ccc(Cl)c(Cl)c2)CC2CC[C@@H]1O2
IC50 [1]: 58 nM
Ratio IC50 [2]: 805
IC50 [3]: 46700 nM

COC(=O)[C@@H]1C2CCC(C[C@@H]1c1ccccc1)S2 (some centres not stated)
IC50 [1]: 117 nM
Ratio IC50 [2]: > 29
IC50 [3]: > 3000 nM

COC(=O)[C@@H]1C2CCC(C[C@H]1c1ccc(F)cc1)S2 (some centres not stated)
IC50 [1]: 59 nM
Ratio IC50 [2]: > 186
IC50 [3]: > 11000 nM

COC(=O)[C@@H]1[C@@H]2CCC(C[C@H]1c1ccc(Cl)c(Cl)c1)O2
IC50 [1]: 56 nM
Ratio IC50 [2]: 51
IC50 [3]: 2860 nM

COC(=O)C1=C(c2ccc(Cl)c(Cl)c2)CC2CCC1S2 (configuration not stated)
IC50 [1]: 4.5 nM
Ratio IC50 [2]: > 800
IC50 [3]: > 3000 nM

COC(=O)C1=C(c2ccc(F)c(F)c2)CC2CCC1S2 (configuration not stated)
IC50 [1]: 75 nM
Ratio IC50 [2]: > 133
IC50 [3]: > 10000 nM

COC(=O)[C@@H]1C2CCC(C[C@H]1c1ccc(F)c(F)c1)[S+]2[O-] (some centres not stated)
IC50 [1]: 89 nM
Ratio IC50 [2]: > 775
IC50 [3]: > 69000 nM

COC(=O)[C@@H]1C2CCC(C[C@@H]1c1ccc(F)c(Cl)c1)S2 (some centres not stated)
IC50 [1]: 6.7 nM
Ratio IC50 [2]: 55
IC50 [3]: 370 nM

COC(=O)[C@@H]1[C@@H]2CCC(C[C@@H]1c1ccc(Cl)c(Cl)c1)O2
IC50 [1]: 47 nM
Ratio IC50 [2]: 1.2
IC50 [3]: 58 nM

COC(=O)C1=C(c2ccc(Cl)c(Cl)c2)CC2CC[C@H]1O2
IC50 [1]: 4.6 nM
Ratio IC50 [2]: 460
IC50 [3]: 2120 nM

COC(=O)[C@@H]1C2CCC(C[C@@H]1c1ccc3ccccc3c1)S2 (some centres not stated)
IC50 [1]: 16 nM
Ratio IC50 [2]: 0.8
IC50 [3]: 13 nM

COC(=O)[C@@H]1C2CCC(C[C@@H]1c1ccc(F)cc1)S2 (some centres not stated)
IC50 [1]: 38 nM
Ratio IC50 [2]: 13
IC50 [3]: 494 nM

COC(=O)[C@@H]1C2CCC(C[C@H]1c1ccc(Cl)c(Cl)c1)[S+]2[O-] (some centres not stated)
IC50 [1]: 7.8 nM
Ratio IC50 [2]: > 346
IC50 [3]: > 3000 nM

COC(=O)[C@@H]1[C@@H]2CCC(C[C@@H]1c1ccc(Cl)c(Cl)c1)S2
IC50 [1]: 22 nM
Ratio IC50 [2]: 4
IC50 [3]: 90 nM

COC(=O)[C@@H]1C2CCC(C[C@H]1c1ccc(F)c(Cl)c1)[S+]2[O-] (some centres not stated)
IC50 [1]: 23 nM
Ratio IC50 [2]: > 1350
IC50 [3]: > 31000 nM

COC(=O)[C@@H]1C2CCC(C[C@H]1c1ccccc1)[S+]2[O-] (some centres not stated)
IC50 [1]: 1000 nM
Ratio IC50 [2]: 100
IC50 [3]: 100000 nM

COC(=O)[C@@H]1C2CCC(C[C@@H]1c1ccc(I)cc1)S2 (some centres not stated)
IC50 [1]: 14 nM
Ratio IC50 [2]: 0.7
IC50 [3]: 10 nM

COC(=O)[C@@H]1C2CCC(C[C@@H]1c1ccc(Cl)c(F)c1)[S+]2[O-] (some centres not stated)
IC50 [1]: 14 nM
Ratio IC50 [2]: > 286
IC50 [3]: > 4000 nM

COC(=O)[C@@H]1C2CCC(C[C@H]1c1ccc(Cl)c(Cl)c1)S2 (some centres not stated)
IC50 [1]: 6.9 nM
Ratio IC50 [2]: 14
IC50 [3]: 99 nM

COC(=O)[C@@H]1C2CCC(C[C@H]1c1ccc3ccccc3c1)S2 (some centres not stated)
IC50 [1]: 8 nM
Ratio IC50 [2]: 4.5
IC50 [3]: 36 nM

COC(=O)[C@@H]1C2CCC(C2)C[C@H]1c1ccc(Cl)c(Cl)c1 (some centres not stated)
IC50 [1]: 13 nM
Ratio IC50 [2]: 13
IC50 [3]: 166 nM

COC(=O)[C@@H]1C2CCC(C[C@H]1c1ccc(F)c(F)c1)S2 (some centres not stated)
IC50 [1]: 11.3 nM
Ratio IC50 [2]: 88
IC50 [3]: 1000 nM

COC(=O)C1=C(c2ccc(Cl)c(Cl)c2)CC2CCC1O2 (configuration not stated)
IC50 [1]: 10 nM
Ratio IC50 [2]: 600
IC50 [3]: 6000 nM
